Here are results for four compounds from ChEMBL document CHEMBL1155616, “Ancistroealaines A and B, two new bioactive naphthylisoquinolines, and related naphthoic acids from Ancistrocladus ealaensis” (J Nat Prod, 2000).

Data set [1] relates to Trypanosoma brucei rhodesiense. In words: Antitrypanosomal activity against Trypanosoma brucei rhodesiense STIB900 by Alamar blue assay. The class given is functional, organism-based. The method, boiled down:
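Bloodstream parasites were grown in Minimum Essential Medium with 2-mercaptoethanol and 15% heat-inactivated horse serum, with serial drug dilutions, for 72 h at 37 °C in 5% CO₂. Alamar Blue was then added for 2–4 h more, and fluorescence read at excitation 530 nm and emission 590 nm. Signal was expressed as % of control to give IC50.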

In data set [2] the test system is Trypanosoma cruzi. In words: Antitrypanosomal activity against galactosidase gene containing Trypanosoma cruzi Tulahuen C2C4 trypomastigotes in rat L6 cells after 4 days. To be noted: Tulahuen C2C4, L6, 96 h. It counts as functional, organism-based. The method, boiled down:
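L-6 myoblasts were seeded at 2000 cells/well in RPMI 1640 with 10% FBS and 2 mM L-glutamine. After 24 h, 5000 trypomastigotes were added with serial drug dilutions. Plates were kept at 37 °C in 5% CO₂ for 4 days. CPRG/Nonidet substrate was added and colour read at 540 nm after 2–4 h. IC50 was taken from the sigmoidal inhibition curve.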

For data set [3], the system named is Plasmodium falciparum. In words: Antiplasmodial activity against Plasmodium falciparum K1 in human erythrocytes by [3H]hypoxanthine uptake. It counts as functional, organism-based. To be noted: K1, 72 h. The method, boiled down:
(§1)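 [³H]hypoxanthine incorporation assay, modified. Infected human red cells were exposed to serial drug dilutions for 48 h at 37 °C under reduced O₂ and raised CO₂. [³H]hypoxanthine was then added and incubation continued for 24 h. Cells were harvested on glass-fibre filters and counted by liquid scintillation. IC50 was taken from the sigmoidal inhibition curve. Runs were in duplicate and repeated at least once.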

For data set [4], the system named is Plasmodium falciparum. The data set can be described thus: Antiplasmodial activity against Plasmodium falciparum NF54 in human erythrocytes by [3H]hypoxanthine uptake. It counts as functional, organism-based. The note with it: NF54, 72 h. A digest of the protocol: as §1
Data set [5] is described as follows: Cytotoxicity against rat L6 cells after 4 days. The class given is cell-based. To be noted: read-out: MIC. The method, boiled down: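 Uninfected L-6 myoblasts were run in the same format as the T. cruzi assay: RPMI 1640 with 10% FBS and 2 mM L-glutamine, same serial drug dilution, 37 °C, 5% CO₂. The MIC was judged microscopically after 4 days.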
Data set [6] deals with Leishmania donovani. The data set can be described thus: Antileishmanial activity against Leishmania donovani MHOM-ET-67/L82 amastigotes in mouse peritoneal macrophages. The class given is functional, organism-based. A digest of the protocol: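 Mouse peritoneal macrophages in RPMI 1640 with 10% heat-inactivated FBS were infected after 24 h with amastigotes at 3:1 (parasite:macrophage). Free parasites were removed at 4 h. Drug was added the next day and cells incubated for 96 h at 37 °C in 5% CO₂. Slides were MeOH-fixed and Giemsa-stained, and the infected/noninfected ratio counted microscopically as % of control. IC50 was obtained by linear regression.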

Data set [7] in a line: Cytotoxicity against mouse peritoneal macrophages. The class given is cell-based, Macrophage. To be noted: read-out: MIC.

≈ marks a conversion by molar mass, not a printed value.

In turn, `Nc1nc(N)nc(Nc2ccc([As]3SCC(CO)S3)cc2)n1` (stereo unspecified) [MELARSOPROL] displayed an IC50 in data set [1] of 0.0063 µg/mL.

In data set [2], `O=C(Cn1ccnc1[N+](=O)[O-])NCc1ccccc1` [BENZNIDAZOLE] showed a half-inhibitory concentration (IC50) of 0.3 µg/mL (≈ 1.15 µM).

As to `COc1cc(OC)c2c(c1-c1ccc(O)c3c(OC)cc(C)cc13)C[C@H](C)N[C@H]2C` [ANCISTROEALAINE B], the half-maximal inhibitory concentration (IC50) was determined as 0.52 µg/mL (≈ 1.28 µM) in data set [3]; 0.79 µg/mL (≈ 1.94 µM) in data set [4]; 17.6 µg/mL (≈ 43.2 µM) in data set [2]; 2.03 µg/mL (≈ 4.98 µM) in data set [1]; 10 µg/mL (≈ 24.5 µM) in data set [6]. Also, the MCC at 96 h in data set [5] is 90 µg/mL. Also, in data set [7], the MCC was greater than 30 µg/mL.

Consider `COc1cc(OC)c(-c2ccc(OC)c3c(OC)cc(C)cc23)c2c1C(C)=N[C@@H](C)C2` [ANCISTROEALAINE A], for which the IC50 in data set [3] was 1.2 µg/mL (≈ 2.86 µM); in data set [4], 4 µg/mL (≈ 9.53 µM); in data set [2], 2.35 µg/mL (≈ 5.6 µM); in data set [1] it was 3.46 µg/mL (≈ 8.25 µM); in data set [6], 4.1 µg/mL (≈ 9.77 µM). Besides, the MCC at 96 h in data set [5] is greater than 90 µg/mL. The MCC in data set [7] is greater than 30 µg/mL.

One may read the IC50 as the concentration needed to halve the response being measured. Low readings indicate inhibition by little substance, high ones a need for much substance.
